Data set [1] has as its system Quadruplex DNA. Briefly: Binding affinity to c-myc promoter G-quadruplex/i-motif in human SiHa cells assessed as reduction in c-myc expression at 2.5 uM incubated for 24 hrs by Western blot analysis. The format is cell-based. On the set-up: scale not given: the % may be the effect or the level left. An outline of the steps: (§1)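 SiHa cells treated 24 h at 0, 0.625, 1.25 and 2.5 μM, then lysed in buffer with 1 mM PMSF. Protein measured by BCA, equal loads run on 8% gel and blotted to PVDF. Probed with anti-c-MYC and anti-β-actin (loading control), HRP anti-rabbit secondary, chemiluminescence read-out.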
(In western blotting, separated proteins are transferred to a membrane and probed.)

Data set [2] relates to Quadruplex DNA. As to the kind of experiment: Stabilization of c-myc promoter G-quadruplex DNA Pu27 (unknown origin) assessed as effect on melting temperature at 5 uM by CD spectroscopy. The format is nucleic-acid assay. The gist of the method: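 CD melting: Pu27 diluted to 1 µM in 10 mM Tris-HCl, 5 mM KCl, pH 7.4, with or without ligand. Annealed at 95 °C for 5 min, slowly cooled, then heated at 1 °C/min while monitoring 260 nm. Tm obtained by curve fitting.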

In data set [3] the test system is SiHa. Briefly: Inhibition of c-myc transcription in human SiHa cells harboring c-myc deleted promoter G-quadruplex/i-motif (unknown origin) assessed as decrease in ratio of renilla/firefly luciferase activity at 0.025 to 0.1 uM after 48 hrs by dual-luciferase reporter assay. To be noted: dose microM 0.025-0.1, time 48.0 hrs. The format is functional, cell-based. An outline of the steps: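 Psicheck2 plasmid carrying deleted c-myc promoter (lacking NHE III₁ G/C-rich sequence), 200 ng, lipofected into SiHa cells. Compound added 8 h post-transfection, cells kept 48 h at 37 °C, washed with ice-cold PBS, then Renilla/Firefly luciferase activity ratio measured with a dual-luciferase kit.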
In general terms: Reporter assays use an easily measured gene product as a stand-in for the process of interest.

For data set [4], the system named is SiHa. Briefly: Induction of apoptosis in human SiHa cells assessed as early apoptotic cells at 2.4 uM after 24 hrs by annexin V/FITC-propidium iodide staining-based flow cytometric method ( Rvb = 0.3%). The format is functional. A general note: In flow cytometry, cells or beads pass a laser one at a time.
Data set [5] can be described thus: Toxicity in BALB/c nude mouse xenografted with human SiHa cells assessed as effect on spleen weight at 15 mg/kg, ip administered once per 2 days for 18 days. The note with it: in vivo, 432 h, time 18 day. The format is organism-based. An outline of the steps: (§2)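 SiHa tumour fragments passaged from donor mice implanted in the underarm of female BALB/c nude mice (six per group). Compound given at 15 mg/kg ip once every two days for 18 days, with saline and cisplatin 0.2 mg/kg control groups. Body weight recorded every two days; at day 18 mice were sacrificed and organs weighed.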

Data set [6] has as its system Quadruplex DNA. Briefly: Stabilization of c-myc promoter G-quadruplex DNA Pu27 (unknown origin) by 1H NMR spectra analysis. The format is nucleic-acid assay. An outline of the steps: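 1D ¹H NMR titration with water suppression at 25 °C on a 600 MHz spectrometer. DNA at 0.5 mM in 10% D₂O/90% H₂O: Pu27 in 10 mM Tris-HCl pH 7.4, Py33 in 1× BPES pH 6.4. Annealed at 95 °C for 5 min before titration; ligand stock in d₆-DMSO.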

The nature of data set [7]: Toxicity in BALB/c nude mouse xenografted with human SiHa cells assessed as effect on heart weight at 15 mg/kg, ip administered once per 2 days for 18 days. The format is organism-based. The note with it: in vivo, 432 h, time 18 day. The gist of the method:
as §2

Data set [8] can be described thus: Toxicity in BALB/c nude mouse xenografted with human SiHa cells assessed as effect on kidney weight at 15 mg/kg, ip administered once per 2 days for 18 days. The format is organism-based. To be noted: in vivo, 432 h, time 18 day. An outline of the steps: as §2
Data set [9] has as its system Raji. As to the kind of experiment: Induction of apoptosis in human Raji cells at 0.6 to 2.4 uM after 24 hrs by propidium iodide staining based flow cytometry. The format is functional, cell-based. The note with it: dose microM 0.6-2.4, time 24.0 hrs.
Data set [10] has as its system SiHa. Briefly: Induction of cell cycle arrest in human SiHa cells assessed as accumulation of cells at G0/G1 phase at 0.15 uM after 24 hrs by propidium iodide staining based flow cytometry (reference value: 42.28%). The format is functional.
Data set [11] relates to Quadruplex DNA. Briefly: Binding affinity to c-myc promoter G-quadruplex/i-motif in human SiHa cells assessed as reduction in c-myc expression at 1.25 uM incubated for 24 hrs by Western blot analysis. The format is cell-based. On the set-up: scale not given: the % may be the effect or the level left. The gist of the method: as §1

The source made the active and inactive calls. No cut-off for these calls is given here.

`Cc1ccc2nc3ccc(C)cc3c(NCCCNCCNCCCNc3c4cc(C)ccc4nc4ccc(C)cc34)c2c1`: the Activity in data set [1] is < 73.9%; in [4], 55.4%; in data set [5], “Non-Toxic”; in data set [7], “Non-Toxic”; in data set [8], “Non-Toxic”; in data set [10] it was 37.96%. Besides, the Activity in data set [11] is < 39.8%. Further, the outcome in [2], in data set [6] and in data set [9] was Active. For the same compound, the result in [3] was inactive.
